Measurements from article PMC2190483 (The Journal of Experimental Medicine, 1976).

Assays:
[1] = tested on: human eosinophils; assay: Chemotactic deactivation of eosinophils, assessed by response to Val-Gly-Ser-Glu; format: cell-based; conditions: for deactivation (qualitative): 10-r' M tetrapeptide, response to valyl-tetrapeptide, Fig. 3
How it was run: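 Leukocytes from hypereosinophilic donors were dextran-sedimented, washed and resuspended in HBSS with 0.4% ovalbumin and Tris-HCl pH 7.4. Eosinophils were preincubated 2–40 min at 37°C with graded valyl- or alanyl-tetrapeptide, then washed three times. They were then challenged in a Boyden chamber (3-µm filter) with 10^-7 M valyl-tetrapeptide. Residual response is given as % of buffer-treated cells, mean ±1 SD of three experiments.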

[2] = tested on: human eosinophils; assay: Cross-deactivation of eosinophils, assessed by response to C5a; format: cell-based; conditions: 10-12 M tetrapeptide pretreatment; Fig. 4
How it was run: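 Eosinophils in HBSS-ovalbumin were pretreated 2–40 min at 37°C with graded valyl- or alanyl-tetrapeptide and washed three times. They were then challenged in a Boyden chamber with C5a at the level derived from 2.5 µg equivalent of C5/ml. C5a came from tryptic digestion of human plasma C5, heated 20 min at 61°C and centrifuged. Results are % of buffer-treated control, mean ±1 SD, three experiments.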

[3] = tested on: human eosinophils; assay: Eosinophil chemotaxis in modified Boyden chambers; format: cell-based; conditions: for chemotactic activity (qualitative): eosinophils; for magnitude of the maximum eosinophil response (rank among tetrapeptides): Discussion, Fig. 1
How it was run: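 Blood from donors with 26–89% eosinophilia was citrate/dextran-sedimented 30 min at 37°C and centrifuged 100 g for 10 min. Leukocytes were washed three times into HBSS-0.4% ovalbumin-Tris pH 7.4. Stimuli in the lower compartment were separated from cells by a 3-µm filter, incubated 2½–3 h at 37°C. Fixed, stained filters were read blind at background depth (2–8 cells/hpf), 10 hpf from duplicate chambers, as net cells/hpf.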

[4] = tested on: human eosinophils; assay: Modulation; format: cell-based; conditions: for irreversible inhibition of the eosinophil response to 10-7 M valyl-tetrapeptide: neutrophil comparison; for inhibition of response to 10-7 M valyl-tetrapeptide: pretreatment with 10^-7 M tripeptide followed by washing; for inhibition of the valyl-tetrapeptide effect: 10^-7 M tripeptide added with the stimulus
How it was run: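 Tripeptides or amides were added to the stimulus compartment with 10^-7 M valyl-tetrapeptide or to the cell compartment. Alternatively, eosinophils were preincubated with them 20 min at 37°C and washed three times. Migration in a modified Boyden chamber (3-µm filter, 2½–3 h, 37°C) was counted as net eosinophils/hpf. It is expressed as % of the response of buffer-treated cells.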

[5] = tested on: human eosinophils; assay: Suppression of the eosinophil chemotactic response to C5a by tripeptides; format: cell-based; conditions: for inhibition of response to C5a: pretreatment with 10^-7 M tripeptide followed by washing; for inhibition of the C5a-stimulated response: 10^-7 M tripeptide added with the stimulus
How it was run: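 NH2-terminal tripeptide was added to the stimulus compartment with C5a in two experiments. In three experiments, eosinophils were pretreated with COOH-terminal tripeptide and washed. The C5a stimulus was a tryptic digest of purified human plasma C5, heat-treated 20 min at 61°C.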

[6] = tested on: neutrophils; assay: Neutrophil chemotaxis to valyl-tetrapeptide and its inhibition by tripeptides; format: cell-based, human; conditions: for irreversible inhibition of the neutrophil response: response to 10^-7 M valyl-tetrapeptide; for inhibition of the response of neutrophils: tripeptide added to the stimulus, equimolar to valyl-tetrapeptide; for chemotactic response of neutrophils: valyl-tetrapeptide stimulus, neutrophils purified to 98%
How it was run: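 Neutrophils from normal donors were isolated on Ficoll-Hypaque to 98% purity, washed and resuspended in HBSS-ovalbumin. They were tested in modified Boyden chambers with a 3-µm filter against 10^-7 M valyl-tetrapeptide, with or without NH2- or COOH-terminal tripeptide, for 2½–3 h at 37°C. Migrated cells were counted blind in 10 hpf from duplicate chambers as net neutrophils/hpf.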

[7] = tested on: human eosinophils; format: cell-based
How it was run: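 Eosinophils were pretreated 20 min at 37°C with deactivating valyl-tetrapeptide or COOH-terminal tripeptide, with Val-Gly-Ser present at graded concentrations. They were then washed three times. Residual chemotactic response to 10^-7 M valyl-tetrapeptide was measured in Boyden chambers. It is expressed as mean % of buffer-exposed control response, from two experiments with different donors.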

## Ala-Gly-Ser-Glu
[1]
  deactivation (qualitative): substantial deactivation
[2]
  effect on eosinophil responsiveness to C5a: did not decrease

## Gly-Ser-Glu
[3]
  chemotactic activity (qualitative): only marginally chemotactic
[4]; 10^-7 M mixed with an equimolar quantity of valyl-tetrapeptide stimulus
  effect when mixed with stimulus: ineffective
[4]; experiment 1
  irreversible inhibition of the eosinophil response to 10-7 M valyl-tetrapeptide: 61%
[4]; experiment 2
  irreversible inhibition of the eosinophil response to 10-7 M valyl-tetrapeptide: 74%
[4]; experiment 2 of three
  inhibition of response to 10-7 M valyl-tetrapeptide: 62%
[4]; experiment 3 of three
  inhibition of response to 10-7 M valyl-tetrapeptide: 48%
[5]; experiment 1 of three
  inhibition of response to C5a: 71%
[5]; experiment 2 of three
  inhibition of response to C5a: 53%
[5]; experiment 3 of three
  inhibition of response to C5a: 37%
[6]; experiment 1
  irreversible inhibition of the neutrophil response: 33%
[6]; experiment 2
  irreversible inhibition of the neutrophil response: 28%

## Leu- Ser-Glu [Leu-Ser-Glu]
[3]; versus maximum obtained with 10^-7 M tetrapeptides, Fig. 2
  maximum activity as fraction of maximum chemotactic activity of tetrapeptides: approximately two-thirds

## Leu-Gly-Ser-Glu
[3]
  magnitude of the maximum eosinophil response (rank among tetrapeptides): the least

## Phe-Gly-Ser-Glu
[3]
  magnitude of the maximum eosinophil response (rank among tetrapeptides): greatest maximum response
[1]; at 10^-6 M
  deactivating activity (qualitative): comparable to 10-~ M alanyl-tetrapeptide
[1]; at 10^-7 M
  deactivating activity (qualitative): minimally evident

## Val-Gly-Ser
[3]
  chemotactic activity (qualitative): only marginally chemotactic
[4]; experiment 1 of two
  inhibition of the valyl-tetrapeptide effect: 47%
[4]; experiment 2 of two
  inhibition of the valyl-tetrapeptide effect: 61%
[4]; on the stimulus side with 10^-7 M valyl-tetrapeptide, equimolar concentrations, Discussion, Fig. 5
  inhibition of the eosinophil response: 50-60%
[4]; tripeptide added to the 10^-7 M tetrapeptide stimulus at approximately an equimolar concentration, Fig. 5, Results
  inhibition of the eosinophil response: 50%
[5]; experiment 1 of two
  inhibition of the C5a-stimulated response: 18%
[5]; experiment 2 of two
  inhibition of the C5a-stimulated response: 29%
[7]; at an equimolar concentration or at a 10-fold excess
  protection against the COOH-terminal tripeptide: no protection
[7]; equimolar concentration of tripeptide and deactivating valyl-tetrapeptide
  protection from deactivation by valyl-tetrapeptide: 40-50%
[7]; tripeptide at 10^-7 M with 10^-8 M valyl-tetrapeptide
  protection from deactivation by valyl-tetrapeptide (qualitative): completely protective
[6]; equimolar concentrations, Discussion
  reduction of the neutrophil response to 10-7 M valyl-tetrapeptide: Approximately 50%
[6]; experiment 1
  inhibition of the response of neutrophils: 49%
[6]; experiment 2
  inhibition of the response of neutrophils: 54%

## Val-Gly-Ser-Glu
[3]; 10^-7 M stimulus, Table I, donor 2 (37% eosinophilia)
  control chemotactic response: 12.3 net eosinophils per hpf
[3]; 10^-7 M stimulus, Table II, experiment 2, buffer-exposed cells
  control chemotactic response: 11.7 net eos/hpf
[3]; valyl-tetrapeptide stimulus, neutrophil comparison, experiment 2
  chemotactic response of eosinophils: 15.3 eosinophils (eos)/hpf
[1]
  deactivation (qualitative): substantial deactivation
[2]
  effect on eosinophil responsiveness to C5a: did not decrease
[6]; experiment 1
  chemotactic response of neutrophils: 16.9 neutrophils/hpf
[6]; experiment 2
  chemotactic response of neutrophils: 21.4 neutrophils/hpf

B1: C5a: prepared by tryptic digestion of purified C5 prepared from human plasma (protein, UniProt P01031 678-751, looked up)
C5a anaphylatoxin: TLQKKIEEIAAKYKHSVVKKCCYDGACVNNDETCEQRAARISLGPRCIKAFTECCVVASQLRANISHKDMQLGR
modifications: C5a anaphylatoxin
[3]; C5a derived from 2.5 µg equivalent of C5/ml, Fig. 4, donor 2 (43% eosinophilia)
  control chemotactic response: 16.5 net eos/hpf
[3]; C5a derived from 2.5 µg equivalent of C5/ml, Fig. 4, donor 3 (59% eosinophilia)
  control chemotactic response: 18.8 net eos/hpf
